Experiments:
Type in all cases: toxicity, cell-based
[1] = tested on: Fibroblast; assay: Multiplex assay against human fibroblast
How it was run: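 Cells stained live at seeding with Hoechst33342, BioTracker Green Microtubule Cytoskeleton Dye, MitoTracker Red and Annexin V Alexa Fluor 680 were imaged on a CQ1 microscope at 37°C and 5% CO2 after compound addition. Their classification by CellPathfinder machine-learning gating ran from Hoechst high-intensity objects versus normal cells, to healthy, pyknosed or fragmented nuclei among normal cells, to mitotic or apoptotic among pyknosed cells. Tubulin, mitochondrial-mass and membrane-permeability phenotypes are per cents of healthy-nucleus cells.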

[2] = tested on: HEK-293T; assay: Incucyte cell viability with HEK293T; settings: human, 10 µM, compound concentration 10 uM; also: filed as whole numbers so only -1 and 0 and 1 occur
[3] = tested on: Fibroblast; assay: Incucyte cell viability with human fibroblast; settings: 10 µM, compound concentration 10 uM; also: filed as whole numbers so only -1 and 0 and 1 occur
[4] = tested on: U2OS; assay: Incucyte cell viability with U2OS; settings: human, 10 µM, compound concentration 10 uM; also: filed as whole numbers so only -1 and 0 and 1 occur
[5] = 12 h, 1 µM, compound concentration 1 uM, replicate 1
[6] = 12 h, 1 µM, compound concentration 1 uM, replicate 2
[7] = 12 h, 10 µM, compound concentration 10 uM, replicate 1
[8] = 12 h, 10 µM, compound concentration 10 uM, replicate 2
[9] = 24 h, 1 µM, compound concentration 1 uM, replicate 1
[10] = 24 h, 1 µM, compound concentration 1 uM, replicate 2
[11] = 24 h, 10 µM, compound concentration 10 uM, replicate 1
[12] = 24 h, 10 µM, compound concentration 10 uM, replicate 2
[13] = 6 h, replicate number 1, timepoint 6 hours
[14] = 12 h, replicate number 1, timepoint 12 hours
[15] = 18 h, replicate number 1, timepoint 18 hours
[16] = 24 h, replicate number 1, timepoint 24 hours

Q: Which results are given for `Cl.Cn1c2c(c3ccc(Cl)c(Cl)c31)C(C#N)C1(CCNCC1)NC2=O` (stereo unspecified)?
A: Population Apoptotic (%) [1, 5]: 75%; Population Fragmented Nuclei (%) [1, 5]: 35%; Population Healthy Nuclei (%) [1, 5]: 51%; Population Hoechst High Intensity Objects (%) [1, 5]: 11%; Population Membrane Permeable-Phenotype (%) [1, 5]: 8%; Population Mitochondria Different-Phenotype (%) [1, 5]: 2%; Population Mitotic Cells (%) [1, 5]: 25%; Population Normal (%) [1, 5]: 88%; Population Pyknosed Nuclei (%) [1, 5]: 13%; Population Tubulin-Different-Phenotype (%) [1, 5]: 6%; Total Cell Count [1, 5]: 332; Population Apoptotic (%) [1, 6]: 50%; Population Fragmented Nuclei (%) [1, 6]: 59%; Population Healthy Nuclei (%) [1, 6]: 33%; Population Hoechst High Intensity Objects (%) [1, 6]: 32%; Population Membrane Permeable-Phenotype (%) [1, 6]: 9%; Population Mitochondria Different-Phenotype (%) [1, 6]: 9%; Population Mitotic Cells (%) [1, 6]: 50%; Population Normal (%) [1, 6]: 67%; Population Pyknosed Nuclei (%) [1, 6]: 6%; Population Tubulin-Different-Phenotype (%) [1, 6]: 9%; Total Cell Count [1, 6]: 92; Population Apoptotic (%) [1, 7]: 64%; Population Fragmented Nuclei (%) [1, 7]: 44%; Population Healthy Nuclei (%) [1, 7]: 40%; Population Hoechst High Intensity Objects (%) [1, 7]: 19%; Population Membrane Permeable-Phenotype (%) [1, 7]: 8%; Population Mitochondria Different-Phenotype (%) [1, 7]: 6%; Population Mitotic Cells (%) [1, 7]: 35%; Population Normal (%) [1, 7]: 80%; Population Pyknosed Nuclei (%) [1, 7]: 14%; Population Tubulin-Different-Phenotype (%) [1, 7]: 37%; Total Cell Count [1, 7]: 482; Population Apoptotic (%) [1, 8]: 40%; Population Fragmented Nuclei (%) [1, 8]: 48%; Population Healthy Nuclei (%) [1, 8]: 39%; Population Hoechst High Intensity Objects (%) [1, 8]: 23%; Population Membrane Permeable-Phenotype (%) [1, 8]: 5%; Population Mitochondria Different-Phenotype (%) [1, 8]: 2%; Population Mitotic Cells (%) [1, 8]: 60%; Population Normal (%) [1, 8]: 76%; Population Pyknosed Nuclei (%) [1, 8]: 11%; Population Tubulin-Different-Phenotype (%) [1, 8]: 73%; Total Cell Count [1, 8]: 112; Population Apoptotic (%) [1, 9]: 67%; Population Fragmented Nuclei (%) [1, 9]: 38%; Population Healthy Nuclei (%) [1, 9]: 50%; Population Hoechst High Intensity Objects (%) [1, 9]: 15%; Population Membrane Permeable-Phenotype (%) [1, 9]: 4%; Population Mitochondria Different-Phenotype (%) [1, 9]: 3%; Population Mitotic Cells (%) [1, 9]: 32%; Population Normal (%) [1, 9]: 84%; Population Pyknosed Nuclei (%) [1, 9]: 10%; Population Tubulin-Different-Phenotype (%) [1, 9]: 4%; Total Cell Count [1, 9]: 379; Population Apoptotic (%) [1, 10]: 0%; Population Fragmented Nuclei (%) [1, 10]: 67%; Population Healthy Nuclei (%) [1, 10]: 31%; Population Hoechst High Intensity Objects (%) [1, 10]: 29%; Population Membrane Permeable-Phenotype (%) [1, 10]: 9%; Population Mitochondria Different-Phenotype (%) [1, 10]: 0%; Population Mitotic Cells (%) [1, 10]: 100%; Population Normal (%) [1, 10]: 70%; Population Pyknosed Nuclei (%) [1, 10]: 1%; Population Tubulin-Different-Phenotype (%) [1, 10]: 19%; Total Cell Count [1, 10]: 95; Population Apoptotic (%) [1, 11]: 61%; Population Fragmented Nuclei (%) [1, 11]: 28%; Population Healthy Nuclei (%) [1, 11]: 55%; Population Hoechst High Intensity Objects (%) [1, 11]: 37%; Population Membrane Permeable-Phenotype (%) [1, 11]: 6%; Population Mitochondria Different-Phenotype (%) [1, 11]: 10%; Population Mitotic Cells (%) [1, 11]: 38%; Population Normal (%) [1, 11]: 62%; Population Pyknosed Nuclei (%) [1, 11]: 15%; Population Tubulin-Different-Phenotype (%) [1, 11]: 38%; Total Cell Count [1, 11]: 492; Population Apoptotic (%) [1, 12]: 87%; Population Fragmented Nuclei (%) [1, 12]: 42%; Population Healthy Nuclei (%) [1, 12]: 42%; Population Hoechst High Intensity Objects (%) [1, 12]: 43%; Population Membrane Permeable-Phenotype (%) [1, 12]: 9%; Population Mitochondria Different-Phenotype (%) [1, 12]: 14%; Population Mitotic Cells (%) [1, 12]: 12%; Population Normal (%) [1, 12]: 56%; Population Pyknosed Nuclei (%) [1, 12]: 16%; Population Tubulin-Different-Phenotype (%) [1, 12]: 42%; Total Cell Count [1, 12]: 89; Growth Rate [2, 13]: 0; Growth Rate [2, 14]: 0; Growth Rate [2, 15]: 0; Growth Rate [2, 16]: 0; Growth Rate [3, 13]: 0; Growth Rate [3, 14]: 0; Growth Rate [3, 15]: 0; Growth Rate [3, 16]: 0; Growth Rate ([4]; 0 h, replicate number 1, timepoint 0 hours): 0; Growth Rate [4, 13]: 0; Growth Rate [4, 14]: 0; Growth Rate [4, 15]: 0; Growth Rate [4, 16]: 0
